Hits are enriched below; roughly 3.2% of the tested compounds scored in any of these assays.
MEKK3 PB1 HTS = MEKK3-MEK5 PB1 interaction, increase or decrease; actives 1.4% (n = 290,000); AID 1529; binding response (% of control), % at 10 µM; bead-based flow cytometry, Alexa488-MEK5 binding to MEKK3; actives lie on both sides; 0 = blocked by unlabeled MEK5, 100 = vehicle;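 active = binding response more than 3 SD above or below the average of its plate-row segment, actives on both sides; inconclusive = wells at one plate position flagged as instrument error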;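 note: Alexa488 bead fluorescence after subtracting the streptavidin-only scavenger bead signal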
Pemphigus Ab inh = blocks pemphigus antibody binding to human desmoglein-3; P32926; binding (percent of control), % at 10 µM; actives 0.48% (n = 310,000); AID 588358; DSG3-coupled beads, scFv-anti-DSG3-GFP binding, flow cytometry; active compounds read low;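 active = binding more than 3 SD below its plate's average and above zero; inconclusive = below that plate limit but binding exactly zero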;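 note: hits lower antibody fragment binding to DSG3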
UBC13 inh = human UBC13 polyubiquitination inhibition | P61088 | actives 0.47% (n = 330,000) | inhibition, % at 20 µM | UBC13 polyubiquitin chain formation, TR-FRET | AID 485273; in the data active = inhibition above about 45%, passing the limit was not always enough; inconclusive = no clear call, values can overlap the other calls
Target sequence (P61088 whole entry, looked up): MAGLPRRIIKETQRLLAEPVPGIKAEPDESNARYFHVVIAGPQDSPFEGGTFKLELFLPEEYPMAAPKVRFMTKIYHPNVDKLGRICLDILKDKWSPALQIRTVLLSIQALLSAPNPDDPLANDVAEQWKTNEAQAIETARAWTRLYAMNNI
MEKK2 mut-MEK5 = signal of MEK5 binding to mutant human MEKK2 PB1 domain; bead flow cytometry, Alexa488-MEK5 binding to MEKK2 mutant; percent response, % at 10 µM; actives 0.35% (n = 290,000); AID 1530; in the data active = percent response above about 24%, passing the limit was not always enough
Apaf-1 inh = human Apaf-1 inhibition. O14727. reconstituted apoptosome caspase-3 activity, DEVD-Rh110 fluorescence. inhibition, % at 20 µM. actives 0.71% (n = 330,000). AID 489030; active = inhibition of at least 40% at 20 µM;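 note: plate controls were DMSO wells for no effect and DEVD-CHO caspase inhibitor wells for full effect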
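Material: cell-free apoptosome with Apaf-1, procaspase-3 and caspase-9; Buffer or medium: Hepes pH 7.5 with detergent and BSA; Reagent: cytochrome c trigger plus (Z-DEVD)2-Rh110 caspase-3 substrate; Times: compound with Apaf-1, dATP, procaspase-3 30 min, then 50 min reaction, room temperature; Technique: Rh110 fluorescence intensity.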
MEKK2wt PB1 HTS = raises or lowers MEK5 binding to wildtype human MEKK2 PB1 domain | Q9Y2U5 | bead flow cytometry, Alexa488-MEK5 binding to MEKK2 WT; actives lie on both sides | binding response (% of control), % at 10 µM | actives 1.1% (n = 290,000) | AID 1531; in the data active = binding response below about 67% or above about 130%; inconclusive = no clear call, values can overlap the other calls; inactive = in between
Numbers without * were called inactive; i = inactive; ? = inconclusive; . = not tested or not shown; [ ] = dose if it differs, or a comment.

SMILES	MEKK3 PB1 HTS	Pemphigus Ab inh	UBC13 inh	MEKK2 mut-MEK5	Apaf-1 inh	MEKK2wt PB1 HTS
COc1cccc(/C=N\NC(=O)C2C(=O)NCC2c2ccccc2)c1O (stereo not drawn)	104	111	13	0	-1	105
CCOc1cc(C(=O)OCC(=O)Nc2cccc(S(=O)(=O)NC3=NCCCCC3)c2)cc(OCC)c1OCC	.	.	8	.	3	.
CCOC(=O)c1ccc(S(=O)(=O)N2CCC(N3CCCCC3)CC2)cc1	103	115	47*	4	-4	105
Cc1ccc(N(C(=O)c2snc(C(N)=O)c2N)C(C(=O)NCc2ccccc2)c2ccncc2)c(C)c1 (stereo not drawn)	100	100	19	0	33	96
S=C(NCCc1ccccc1)NC1CCC(NC(=S)NCCc2ccccc2)CC1 (stereo not drawn)	112	71*	-1	0	-8	107
CS(=O)(=O)N1N=C(c2cccs2)CC1c1ccccc1 (stereo not drawn)	95	108	3	12	-5	0.0*
CSc1ccccc1NC(=O)c1cc(S(=O)(=O)N(C)C)ccc1N1CCCC1	104	.	10	5	52*	107
COc1ccc(CN(C)CC(=O)Nc2ccccc2C(=O)NC2CC2)cc1F	.	.	8	.	2	.
COc1ccc(/C=C/C(=O)c2cc(F)ccc2OC(=O)c2ccccc2C)cc1OC	150*	101	-5	0	5	108
Cc1nn(Cc2ccccc2Cl)c2sc(C(=O)Nc3ccccc3N3CCOCC3)cc12	95	87	2	-1	-2	99
COCc1cc(C)nc(SCC(=O)Nc2cccc3cccnc23)c1C#N	109	23*	-2	12	7	109
Cc1ccc(NC(=O)CSc2ccc3c(c2)OCCO3)nc1	.	104	0	.	12	.
CC1(C)CC(=O)C(N=Nc2ccc(Br)cc2)=C(O)C1	98	99	-2	2	-19	97
Cc1ccc(S(=O)(=O)N2C[C@H]3C(=O)C[C@@H](c4ccc(Cl)cc4)N(S(=O)(=O)c4ccccc4C)[C@H]3C[C@H]2c2ccccc2)cc1	.	96	.	.	.	.
Cn1c2ccccc2c2ccc3c(c21)C(=O)C=CC3=O	.	79	.	.	.	.
Nc1cc(=O)[nH]c(SCC(=O)Nc2cccc(S(=O)(=O)N3CCCCC3)c2)n1	.	93	2	.	3	.
Cc1cccc(Oc2ccc3c(c2)cc(C(=O)O)n3C)c1	101	93	0	4	-8	97
COc1ccc2c(CC(=O)NNC(=O)c3ccc(O)cc3)coc2c1	.	113	6	.	-6	.
CCc1ccc2nc3sc(C(=O)N4CCc5ccccc54)c(N)c3cc2c1	103	.	-22	59*	10	87
COc1ccc(C(CNC(=O)c2oc3ccc(F)cc3c2C)N2CCCCC2)cc1 (stereo not drawn)	102	96	15	7	16	120
O=C(CNC(=O)/C=C/c1ccco1)N=Nc1c(O)[nH]c2ccccc12	102	45*	0	6	3	104
COc1ccc(S(=O)(=O)N2CCOCC2)cc1NC(=O)c1ccc(S(=O)(=O)N(C)c2ccccc2OC)cc1	.	96	.	.	.	.
Cc1ccc(S(=O)(=O)N2CCN(c3ccc([N+](=O)[O-])c4cccnc34)CC2)cc1	100	98	-38	4	47*	95
Cc1ccc(C(=O)NNC(=O)c2csc(N3CCOCC3)n2)o1	.	96*	0	.	3	.
O=C(COc1ccc(Cl)cc1)NCCNc1ccc([N+](=O)[O-])cc1	99	72*	-3	2	12	101
SMILES	MEKK3 PB1 HTS	Pemphigus Ab inh	UBC13 inh	MEKK2 mut-MEK5	Apaf-1 inh	MEKK2wt PB1 HTS
Cc1ccc(C)c(S(=O)(=O)N/N=C/c2ccc(N3CCOCC3)cc2)c1	101	92	10	3	-5	100
CS(=O)(=O)N1CCN(c2ccc(NC(=O)C(c3ccccc3)c3ccccc3)cc2)CC1	108	86	-2	4	7	110
NS(=O)(=O)c1ccc(NC(=O)c2cc(-c3cccs3)nc3ccccc23)cc1	123	36*	13	0	-2	100
C=CCOc1ccc(/C=C2\SC(=S)N(NS(=O)(=O)c3ccccc3)C2=O)cc1	102	94	-17	-1	5	101
Cn1c(NC(=O)C[n+]2cc(-c3ccc(Cl)c(Cl)c3)n3c2CCC3)cc(=O)n(C)c1=O	99	105	-24	-1	0	101
O=C(Nc1ccc(N2CCOCC2)cc1)c1ccc2nc(-c3ccco3)c(-c3ccco3)nc2c1	96	2.0*	-14	1	15	100
Cc1cc(OCC(=O)NCc2ccccn2)c2c(C)cc(=O)oc2c1	101	102	19	1	-5	100
C[C@H](CO)N1C[C@H](C)[C@@H](CN(C)S(=O)(=O)c2ccccc2)Oc2c(NC(=O)Nc3ccc4c(c3)OCO4)cccc2C1=O	.	104	7	.	12	.
CNC(=O)CSc1nc2cc(S(=O)(=O)Nc3ccc(OC)cc3)ccc2o1	99	-4.7*	10	4	-12	102
COc1ccc(-n2nc3c(N4CCC(C(=O)NCc5ccccc5C)CC4)nnc(C)c3c2C)cc1	96	.	17	-1	59*	102
O=C(O)c1cccc(N2CCCC2=O)c1	112	102	2	7	-21	106
CC(=O)Nc1ccc(NC(=O)CSc2nnc(NC(=O)c3cccc(F)c3)s2)cc1	102	97	3	5	-12	107
CCC1CCc2sc(C(=O)NCC(c3ccc(OC)cc3)N3CCCC3)cc2C1 (stereo not drawn)	.	124	9	.	46*	.
C/C(CC(=O)N1CCN(C=O)CC1)=N\NC(=O)c1cccc([N+](=O)[O-])c1	108	112	6	5	-23	15*
COc1ccccc1CNC(=O)c1c(N)n(CCCN2CCOCC2)c2nc3ccccc3nc12	.	99	.	.	.	.

Bioassay records as filed in PubChem BioAssay.
